Results from different studies.
Protocols differ between the studies behind these lines.
Target: Serine/threonine-protein kinase OSR1 (OXSR1, Homo sapiens, UniProt O95747)

For `COc1ncc2cc3ccccc3nc2c1C#N`, the remaining binding was 100% (cell-free assay, competition with immobilised ligand; 5 µM).
`O=C(N[C@H]1CCCCC/C=C\C2C[C@@]2(C(=O)O)NC(=O)[C@@H]2C[C@@H](Oc3ccncc3)CN2C1=O)OC1CCCC1` (stereo partly shown) gave a remaining binding of 75% (binding, competition with immobilised ligand; 1 µM).
For `C[C@@H]1CCN(c2nccc(-c3cnn4ncccc34)n2)C1`, the remaining binding was 75% (binding; 1 µM).
With `NS(=O)(=O)c1cc(NC(=O)Cc2ccccc2)ccc1Oc1cccc(Cl)c1` the remaining binding was 78% (cell-free assay, competition with immobilised ligand; 1 µM).
For `F[C@@H]1CCN(c2nccc(-c3cnn4ncccc34)n2)C1`, the remaining binding was 100% (binding; 1 µM).
`O=C(c1ccc(Nc2nccc(-c3cc4ccccc4s3)n2)cc1)N1CCC(N2CCCC2)CC1` gave a remaining binding of 100% (binding, competition with immobilised ligand; 1 µM).
The remaining binding of `Cc1cc(C)c(-n2ccn3nc(-c4cccnc4)cc23)cc1NC(=O)c1cc(C#N)cc(S(F)(F)(F)(F)F)c1` is reported as 87% (cell-free assay, competition with immobilised ligand; 0.1 µM).
For `FC(F)(F)Oc1cccc(-c2cnc3ccc(-c4ccncc4)nn23)c1`, the remaining binding was 82% (cell-free assay, competition with immobilised ligand; 5 µM).
For `C[C@H](c1cccc(C#N)c1)n1cc(Cl)cc(C(N)=O)c1=N`, the remaining binding was 81% (cell-free assay, competition with immobilised ligand; 1 µM).
The remaining binding of `O=C(NCCCN1CCOCC1)c1ccc(Nc2ncc(Cl)c(-c3ccc(Cl)s3)n2)cc1` is reported as 79% (binding, competition with immobilised ligand; 1 µM).
With `CN(C)c1ncc(F)c(-c2cnn3ncccc23)n1` the remaining binding was 95% (binding; 1 µM).
`COc1cnc(Nc2cccc(S(N)(=O)=O)c2)nc1N1CCN(c2ccccc2)CC1` gave a remaining binding of 90% (binding, competition with immobilised ligand; 1 µM).
For `O=C(NCC1CCOCC1)c1n[nH]cc1NC(=O)c1c(F)cccc1F`, the remaining binding was 73% (binding, competition with immobilised ligand; 1 µM).
`CNC(=O)c1ccc(Nc2ncc(C(F)(F)F)c(NCc3nccnc3N(C)S(C)(=O)=O)n2)cc1` has a remaining binding of 100% (cell-free assay, competition with immobilised ligand; 0.1 µM).
The remaining binding of `N[C@H]1CCN(c2nccc(-c3cnn4ncccc34)n2)C1` is reported as 86% (binding; 1 µM).
With `Nc1ncc2c(n1)-c1c([nH]c3ccc(C#CC4CC4)cc13)CCCC2` the remaining binding was 86% (binding, competition with immobilised ligand; 1 µM).
`CC1CCCN1c1nccc(-c2cnn3ncccc23)n1` (stereo not shown) gave a remaining binding of 100% (binding; 1 µM).
`C[C@@H]1CN(c2cc(-c3nn(C)c4ccc(OC5(C)CC5)cc34)ncn2)C[C@H](C)O1` has a remaining binding of 93% (cell-free assay, competition with immobilised ligand; 1 µM).
For `COc1ccnn2ncc(-c3ccnc(N(C)C)n3)c12`, the remaining binding was 87% (binding; 1 µM).
For `O=C(c1ccc(Nc2ncc(Cl)c(-c3cc4ccccc4s3)n2)cc1)N1CCC(N2CCCC2)CC1`, the remaining binding was 74% (binding, competition with immobilised ligand; 1 µM).
With `O=C(O)[C@@H]1[C@@H](Cn2nnc3ccccc3c2=O)CC[C@H]1C(=O)c1ccc(OCCC2CCOCC2)cc1` the remaining binding was 100% (cell-free assay, competition with immobilised ligand; 1 µM).
The remaining binding of `c1cnn2ncc(-c3ccnc(N4CCC45COC5)n3)c2c1` is reported as 62% (binding; 1 µM).
